Assay results reported in ChEMBL document CHEMBL1126728, “Synthesis and biochemical evaluation of the CBI-PDE-I-dimer, a benzannelated analog of (+)-CC-1065 that also produces delayed toxicity in mice” (J Med Chem, 1993).

What was measured:
Mus musculus [1] = assay: Median day of death (MDD) in normal (Non tumor bearing) mice treated with a single i.v. dose at 25 ug/kg; format: functional
In short: (§1)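 Non-tumor-bearing mice got one intravenous injection in a vehicle of 2% DMA, 10% Emulphor EL-620P and 88% sterile water. Survival was followed for 90 days, which ended the experiment. Six mice per dose group; the value is the median day of death. Deaths after more than 28 days counted as delayed.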

Mus musculus [2] = assay: Median day of death (MDD) in normal (Non tumor bearing) mice treated with a single i.v. dose at 50 ug/kg; format: functional; in short: as §1
L1210 [3] = assay: In vitro cytotoxicity against mouse leukemia L1210 cells; format: functional, cell-based
In short: (§2)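 L1210 mouse leukemia cells in RPMI 1634 supplemented with 5% fetal calf serum, 0.075% sodium bicarbonate, penicillin and streptomycin. Drug added to cultures at about 5 × 10^3 cells/mL, incubated 3 days at 37 °C. Cell number counted with a Coulter counter; IC50 in nM, run side by side with the corresponding CPI analog.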

L1210 [4] = assay: In vitro cytotoxicity against mouse leukemia L1210 cells was determined; format: functional, cell-based; in short: as §2
Mus musculus [5] = assay: in vivo percent increase in lifespan (ILS) at the optimum dose in L1210 cells; format: functional
In short: (§3)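 L1210 leukemia, passaged in syngeneic DBA/2 female mice, was implanted i.p. at 10^6 cells/mouse on day 0; one i.v. dose on day 1 (2% DMA/10% Emulphor EL-620P/88% water); 6 mice per group; dose-response run. Optimal dose = greatest efficacy with ≤15% drug-related deaths. %ILS = (median survival treated/median survival vehicle control − 1) × 100, counting long-term survivors.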

Mus musculus [6] = assay: Optimum antitumor dose (OD) against L1210 mouse leukemia cells implanted intraperitoneally in CD2F1 mice; format: functional
In short: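 L1210 cells passaged in DBA/2 female mice, implanted ip (10^6 cells/mouse) in CD2F1 mice, 6 per group, on day 0. Single iv dose 24 h later (day 1) in 2% DMA, 10% Emulphor EL-620P, 88% sterile water; dose response run. Optimum dose (µg/kg) is the dose giving greatest ILS (median survival) with ≤15% drug-related deaths.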

Mus musculus [7] = assay: Median day of death (MDD) in normal (Non tumor bearing) mice treated with a single i.v. dose at 200 ug/kg; format: functional; in short: as §1
Mus musculus [8] = assay: Median day of death (MDD) in normal (Non tumor bearing) mice treated with a single i.v. dose at 400 ug/kg; format: functional; in short: as §1
Mus musculus [9] = assay: Median day of death (MDD) in normal (Non tumor bearing) mice treated with a single i.v. dose at 100 ug/kg; format: functional; in short: as §1
Mus musculus [10] = assay: Optimum antitumor dose (OD) against L1210 mouse leukemia cells implanted intraperitoneally in CD2F1 mice (Highest dose tested); format: functional; in short: as §3

Structure (SMILES)	IC50 (L1210 [4]) [nM]	ILS (Mus musculus [5]) [%]	OD (Mus musculus [6]) [mg/kg]	further results
COc1c(O)c2c(c3cc(C(=O)N4CCc5c4c(O)c(OC)c4[nH]c(C(=O)N6C[C@H]7C[C@@]78C6=CC(=O)c6[nH]cc(C)c68)cc54)[nH]c13)CCN2C(N)=O [(+)-CC-1065]				MDD (Mus musculus [1]): 42; MDD (Mus musculus [2]): 41
OC1=CC2=NCC3C[C@]23c2ccccc21 (some centres not stated)				IC50 (L1210 [3]): 6600 nM
CC(=O)N1CC2C[C@@]23C1=CC(=O)c1ccccc13 (single isomer, unassigned; (+))	5			
O=C(Nc1ccc2[nH]c(C(=O)N3CC4C[C@@]45C3=CC(=O)c3ccccc35)cc2c1)c1cc2ccccc2[nH]1 (single isomer, unassigned; (+))	0.006	67	0.1	MDD (Mus musculus [7]): 7
COc1c(O)c2c(c3cc(C(=O)N4CCc5c4c(O)c(OC)c4[nH]c(C(=O)N6CC7C[C@]78C6=CC(=O)c6ccccc68)cc54)[nH]c13)CCN2C(N)=O (single isomer, unassigned; (-))	0.01	6	0.2	MDD (Mus musculus [8]): 5
OC1=CC2=NCC3C[C@@]23c2ccccc21 (some centres not stated)	230			
O=C1C=C2N(C(=O)c3cc4ccccc4[nH]3)CC3C[C@]23c2ccccc21 (single isomer, unassigned; (-))	12			
CC(=O)N1CC2C[C@]23C1=CC(=O)c1ccccc13 (single isomer, unassigned; (-))	70			
COc1c(O)c2c(c3cc(C(=O)N4CCc5c4c(O)c(OC)c4[nH]c(C(=O)N6CC7C[C@@]78C6=CC(=O)c6ccccc68)cc54)[nH]c13)CCN2C(N)=O (some centres not stated)	0.02	28	0.2	MDD (Mus musculus [1]): 48; MDD (Mus musculus [8]): 5; MDD (Mus musculus [9]): 41; MDD (Mus musculus [2]): 42; MDD (Mus musculus [7]): 38
O=C1C=C2N(C(=O)c3cc4ccccc4[nH]3)CC3C[C@@]23c2ccccc21 (single isomer, unassigned; (+))	0.1	50	0.8	
Cc1c[nH]c2c1[C@@]13CC1CN(C(=O)c1cc4cc(NC(=O)c5cc6ccccc6[nH]5)ccc4[nH]1)C3=CC2=O (some centres not stated)		83	0.1	MDD (Mus musculus [7]): 3
O=C(Nc1ccc2[nH]c(C(=O)N3CC4C[C@]45C3=CC(=O)c3ccccc35)cc2c1)c1cc2ccccc2[nH]1 (single isomer, unassigned; (-))	0.3	50		OD (Mus musculus [10]): 1.6 mg/kg
